Experimental data published in ChEMBL document CHEMBL1811814, “Synthesis and evaluation of indole, pyrazole, chromone and pyrimidine based conjugates for tumor growth inhibitory activities--development of highly efficacious cytotoxic agents” (Eur J Med Chem, 2010).

Columns and labels:
Type in all cases: functional
T47D [1] = assay: Growth inhibition of human T47D cells; conditions: read-out: LC50 (the source's name)
SNB-75 = assay: Growth inhibition of human SNB75 cells assessed tumor cell growth at 10^-5 M; set-up: scale not given: the % may be the effect or the level left
How it was run: (§1)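 Single-dose screen at 10^-5 M across the 60 human tumor cell line panel, run to NCI standards. The value is the percent growth of each cell line in the presence of compound. Compounds active at this dose moved on to five-concentration testing (10^-4 to 10^-8 M).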

CCRF-CEM [2] = assay: Growth inhibition of human CCRF-CEM cells assessed tumor cell growth at 10^-5 M; set-up: scale not given: the % may be the effect or the level left
How it was run: (§2)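 NCI 60-human-tumor-cell-line panel screen. Each compound was tested at a single concentration of 10^-5 M, and percent growth of tumor cells was recorded for each cell line. Growth inhibition was expressed from these percent-growth values.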

MDA-MB-468 [3] = assay: Growth inhibition of human MDA-MB-468 cells assessed tumor cell growth at 10^-5 M; set-up: scale not given: the % may be the effect or the level left; how it was run: as §2
EKVX = assay: Growth inhibition of human EKVX cells assessed tumor cell growth at 10^-5 M; set-up: scale not given: the % may be the effect or the level left; how it was run: as §2
SW-620 = assay: Growth inhibition of human SW620 cells
A498 = assay: Growth inhibition of human A498 cells assessed tumor cell growth at 10^-5 M; set-up: scale not given: the % may be the effect or the level left; how it was run: as §2
HL-60(TB) [4] = assay: Growth inhibition of human HL-60(TB) cells assessed tumor cell growth at 10^-5 M; set-up: scale not given: the % may be the effect or the level left
How it was run: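 HL-60(TB), part of the 60-line panel, tested at a single concentration of 10^-5 M. The read-out is percent tumor cell growth relative to untreated growth.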

SK-MEL-5 = assay: Growth inhibition of human SK-MEL-5 cells assessed tumor cell growth at 10^-5 M; set-up: scale not given: the % may be the effect or the level left; how it was run: as §2
KM12 = assay: Growth inhibition of human KM12 cells assessed tumor cell growth at 10^-5 M; set-up: scale not given: the % may be the effect or the level left; how it was run: as §2
IGROV-1 = assay: Growth inhibition of human IGROV1 cells assessed tumor cell growth at 10^-5 M; set-up: scale not given: the % may be the effect or the level left; how it was run: as §2
HT-29 = assay: Growth inhibition of human HT-29 cells
DU-145 = assay: Growth inhibition of human DU145 cells
CCRF-CEM [5] = assay: Growth inhibition of human CCRF-CEM cells
T47D [6] = assay: Growth inhibition of human T47D cells assessed tumor cell growth at 10^-5 M; set-up: scale not given: the % may be the effect or the level left; how it was run: as §1
OVCAR-5 = assay: Growth inhibition of human OVCAR5 cells assessed tumor cell growth at 10^-5 M; set-up: scale not given: the % may be the effect or the level left; how it was run: as §2
UACC-62 [7] = assay: Growth inhibition of human UACC62 cells assessed tumor cell growth at 10^-5 M; set-up: scale not given: the % may be the effect or the level left; how it was run: as §1
HL-60(TB) [8] = assay: Growth inhibition of human HL-60(TB) cells
NCI-H226 = assay: Growth inhibition of human NCI-H226 cells
K562 = assay: Growth inhibition of human K562 cells assessed tumor cell growth at 10^-5 M; set-up: scale not given: the % may be the effect or the level left; how it was run: as §2
MOLT-4 = assay: Growth inhibition of human MOLT4 cells assessed tumor cell growth at 10^-5 M; set-up: scale not given: the % may be the effect or the level left; how it was run: as §2
UACC-62 [9] = assay: Growth inhibition of human UACC62 cells
TK-10 = assay: Growth inhibition of human TK10 cells assessed tumor cell growth at 10^-5 M; set-up: scale not given: the % may be the effect or the level left; how it was run: as §1
U-251 = assay: Growth inhibition of human U251 cells
NCI-H460 = assay: Growth inhibition of human NCI-H460 cells
MDA-MB-468 [10] = assay: Growth inhibition of human MDA-MB-468 cells
[11] = read-out: LC50 (the source's name)

Q: For `O=C1/C(=C\c2ccccn2)c2ccccc2N1c1c(Cl)cccc1Cl`, which CC50 (T47D [1]) is on record?
A: > 100 µM

Q: What about the Activity (SNB-75) of the same compound?
A: -17.92%

Q: What about the Activity (CCRF-CEM [2]) of the same compound?
A: 8.81%

Q: And the Activity (MDA-MB-468 [3])?
A: -17.24%

Q: And the Activity (EKVX)?
A: 27.21%

Q: What about the GI50 (SW-620) of the same compound?
A: 1.9 µM

Q: What about the CC50 (SW-620; [11]) of the same compound?
A: 6.7 µM

Q: And the Activity (A498)?
A: 21.33%

Q: And the Activity (HL-60(TB) [4])?
A: 1.39%

Q: What about the Activity (SK-MEL-5) of the same compound?
A: 23.68%

Q: And the Activity (KM12)?
A: -2.11%

Q: What about the Activity (IGROV-1) of the same compound?
A: 8.25%

Q: What about the GI50 (HT-29) of the same compound?
A: 2.1 µM

Q: What about the CC50 (HT-29; [11]) of the same compound?
A: 9.1 µM

Q: And the GI50 (DU-145)?
A: 2.1 µM

Q: What about the CC50 (DU-145; [11]) of the same compound?
A: 9.1 µM

Q: And the GI50 (CCRF-CEM [5])?
A: 3.2 µM

Q: What about the CC50 (CCRF-CEM [5]; [11]) of the same compound?
A: > 100 µM

Q: What about the Activity (T47D [6]) of the same compound?
A: 12.74%

Q: And the Activity (OVCAR-5)?
A: 122.39%

Q: And the Activity (UACC-62 [7])?
A: 24.91%

Q: What about the GI50 (HL-60(TB) [8]) of the same compound?
A: 3.8 µM

Q: And the CC50 (HL-60(TB) [8]; [11])?
A: > 100 µM

Q: And the GI50 (NCI-H226)?
A: 0.01 µM

Q: And the CC50 (NCI-H226; [11])?
A: 9.1 µM

Q: And the Activity (K562)?
A: 9.42%

Q: And the Activity (MOLT-4)?
A: 3.8%

Q: And the GI50 (UACC-62 [9])?
A: 1.6 µM

Q: And the CC50 (UACC-62 [9]; [11])?
A: 6.9 µM

Q: And the Activity (TK-10)?
A: 52%

Q: And the GI50 (U-251)?
A: 1.8 µM

Q: And the CC50 (U-251; [11])?
A: 7.4 µM

Q: What about the GI50 (NCI-H460) of the same compound?
A: 1.8 µM

Q: What about the CC50 (NCI-H460; [11]) of the same compound?
A: 7 µM

Q: And the GI50 (MDA-MB-468 [10])?
A: 0.9 µM

Q: What about the CC50 (MDA-MB-468 [10]; [11]) of the same compound?
A: 7.4 µM
